Here are results for one molecule from ChEMBL document CHEMBL1926589, “2-Anilinonicotinyl linked 2-aminobenzothiazoles and [1,2,4]triazolo[1,5-b] [1,2,4]benzothiadiazine conjugates as potential mitochondrial apoptotic inducers” (Bioorg Med Chem, 2011).

Assay [1] concerns HL-60. Kind of assay: Cell cycle arrest in human HL60 cells assessed as accumulation at G1 phase at 1 uM after 24 hrs using propidium iodide staining by flow cytometry. Type of assay: functional, cell-based. The essentials: (§1)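 HL-60 cells (1 x 10^5 per 1.5 mL) treated 24 h, then fixed in 70% cold ethanol at −20 °C overnight. RNase digestion (400 µg/ml) at 37 °C for 45 min, then propidium iodide (10 µg/ml) for 30 min. Flow cytometry on 10,000 events, FL2-A vs FL2-W, with doublet discrimination. Sub-G0 (hypodiploid) peak taken as apoptotic cells. Mean ± SD of three independent experiments.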
A general note: A flow cytometer gives signals particle by particle.

Assay [2] deals with HL-60. The assay can be described thus: Induction of apoptosis in human HL60 cells assessed as early apoptotic cells at 1 uM after 24 hrs using Annexin V-FITC and propidium iodide staining by flow cytometry relative to control. Type of assay: functional. The procedure, abridged:
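HL-60 cells (1 x 10^5 per 1.5 mL) treated 24 h, washed twice in PBS and stained in binding buffer with annexin V-FITC and PI. Flow cytometry with FITC in FL-1 (530 nm) and PI in FL-2 (585 nm), using quadrant statistics: lower right taken as apoptotic, upper right as post-apoptotic necrotic. Representative of three independent experiments.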

A further assay relates to CV-1. The assay can be described thus: Growth inhibition of african green monkey CV1 cells after 48 hrs by MTT assay. Type of assay: cell-based. The following applies: Chlorocebus aethiops, CV-1, 48 h.
In assay [3] the test system is HL-60. The assay can be described thus: Induction of apoptosis in human HL60 cells assessed as caspase3 activation using DEVD-AFC as substrate at 1 uM after 24 hrs by fluorimetry relative to control. Type of assay: functional. The essentials: (§2)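 HL-60 cells (2 x 10^6) treated 24 h, washed and lysed. Caspase-3, -8 and -9 activities in lysates measured fluorometrically with a commercial caspase fluorescent assay kit. Two independent experiments, each in duplicate.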

The nature of assay [4]: Growth inhibition of human 502713 cells at 10 uM by sulforhodamine B assay. Type of assay: functional. The note with it: read-out: GI. The procedure, abridged:
(§3)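 Single-dose 10 µM screen by sulforhodamine B assay, reported as percent inhibition of cell proliferation. Cells grown in medium with 10% heat-inactivated FBS at 37 °C, 5% CO2, and treated at about 70% confluence or in log phase. Compounds dissolved in DMSO; controls received vehicle (<0.5% v/v).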
(In SRB staining, fixed cells bind dye roughly in proportion to their protein.)

In assay [5] the test system is SiHa. Kind of assay: Growth inhibition of human SiHa cells after 48 hrs by MTT assay. Type of assay: functional, cell-based.
Assay [6] has as its system HL-60. Kind of assay: Induction of NO production in human HL60 cells at 1 uM after 24 hrs using DAF-2DA fluorescent dye based flow cytometric analysis. In kind it is functional, cell-based. The essentials:
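HL-60 cells (1 x 10^5 per 1.5 mL) preloaded 30 min with 10 µM DAF-2-DA before treatment. After 24 h exposure, cells were washed and read by flow cytometry in FL-1 as NO-positive population. Mean ± SD of three independent experiments.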

In assay [7] the test system is HL-60. The assay can be described thus: Growth inhibition of human HL60 cells after 48 hrs by MTT assay. Type of assay: functional, cell-based. The following applies: HL-60, 48 h.
Assay [8] concerns HL-60. The assay can be described thus: Inhibition of NF-kappaB expression in human HL60 cells at 1 uM after 24 hrs by Western blotting. Type of assay: functional, cell-based. The procedure, abridged:
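HL-60 cells treated 24 h and lysed in RIPA buffer on ice; protein measured by Bradford against a BSA standard. 50 µg resolved by SDS-PAGE and transferred to PVDF, blocked in 5% milk/TBST, then primary antibodies 1:1000 for 2 h and HRP secondary 1:1000 for 1 h. ECL detection with β-actin as loading control; bands quantified by densitometry.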
Background: In western blotting, separated proteins are transferred to a membrane and probed.

A further assay concerns HeLa. Kind of assay: Induction of apoptosis in human HeLa cells assessed as DNA ladder formation at 10 uM after 24 hrs by agarose gel electrophoresis. Type of assay: functional, cell-based. The procedure, abridged:
(§4)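 Cells treated 24 h, then 2 x 10^6 cells lysed (Triton X-100 buffer, pH 8.0) with RNase at 37 °C for 90 min and proteinase-K at 50 °C for 1 h. DNA phenol/chloroform-extracted and ethanol-precipitated, then run on 1.8% agarose at 50 V for 1.5 h in TAE. Ladders viewed under UV.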

Assay [9] concerns HL-60. The assay can be described thus: Induction of apoptosis in human HL60 cells assessed as caspase9 activation using LEHD-AMC as substrate at 1 uM after 24 hrs by fluorimetry relative to control. Type of assay: functional. The essentials: as §2
A further assay relates to IMR-32. Kind of assay: Growth inhibition of human IMR32 cells at 10 uM by sulforhodamine B assay. In kind it is functional. The following applies: read-out: GI. The essentials:
as §3

In another assay the test system is DU-145. Kind of assay: Growth inhibition of human DU145 cells at 10 uM by sulforhodamine B assay. In kind it is functional. The following applies: read-out: GI. The essentials:
as §3

Assay [10] relates to HL-60. The assay can be described thus: Cell cycle arrest in human HL60 cells assessed as accumulation at G2/M phase at 1 uM after 24 hrs using propidium iodide staining by flow cytometry. In kind it is functional, cell-based. The essentials:
as §1

In assay [11] the test system is HL-60. Kind of assay: Induction of apoptosis in human HL60 cells at 0.5 uM after 48 hrs by scanning electron microscopy. Type of assay: functional, cell-based. The essentials: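 HL-60 cells at 2 x 10^5/ml in 10% FCS medium exposed to 0.5 or 1 µM for 6–48 h; DMSO vehicle controls. Cells fixed in 2.5% glutaraldehyde in 0.1 M phosphate (pH 7.2) at 4 °C for 1 h, post-fixed in 1% OsO4 and ethanol-dehydrated. Critical-point dried, gold-coated, and imaged by SEM at 40 kV.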

Assay [12] relates to SiHa. Kind of assay: Induction of apoptosis in human SiHa cells assessed as DNA ladder formation at 10 uM after 24 hrs by agarose gel electrophoresis. In kind it is functional, cell-based. The essentials: as §4
The test system of assay [13] is HL-60. Kind of assay: Cell cycle arrest in human HL60 cells assessed as accumulation at S phase at 1 uM after 24 hrs using propidium iodide staining by flow cytometry. In kind it is functional, cell-based. The procedure, abridged:
as §1

pIC50: −log10 of the molar value. Active and inactive are the calls of the source. No cut-off for these calls is given here.

Consider `O=C(Nc1nc2ccc([N+](=O)[O-])cc2s1)c1cccnc1Nc1cc(F)c(F)c(F)c1`, for which the result with HL-60 [1], in the assay with HL-60 [6], in the assay with HeLa, with HL-60 [10], in the assay with HL-60 [11] and in the assay on SiHa [12] was inactive. The result in the assay with HL-60 [13] was inactive. Moreover, the Activity with HL-60 [2] was found to be 15%. Moreover, the results for the pIC50 with CV-1, with SiHa [5] and in the assay with HL-60 [7] were under 4.00, 4.44 and 7.10, respectively. For the same molecule, the “fold change (FC)” value in the assay on HL-60 [3] and in the assay on HL-60 [9] was 2 each time. The inhibition of growth at 10 µM came to 80% in assay [4], 72% in the assay with IMR-32 and 39% with DU-145. Further, in the assay with HL-60 [8], the inhibition result was “Active”.

Usually pIC50 stands for the negative decadic logarithm of the IC50, by convention in mol/L.
